thrombin 1536 = blocks human thrombin protease activity; alpha-thrombin, Boc-VPR-AMC fluorogenic substrate cleavage; inhibition, % at 5 µM; 220,000 compounds, 0.26% hits;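 active = inhibition at or above 40%; inactive = inhibition below 40%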;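 also: 0% = enzyme with no compound and 100% = wells without enzyme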
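signal = AMC fluorescence, 355/460 nm | material = human alpha-thrombin enzyme | control set = enzyme without compound as high, wells lacking enzyme as low | times = reaction at room temperature | read-out basis = percent inhibition scaled between no-compound controls and no-enzyme blanks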
FXIa inh = factor XIa (human) inhibition; P03951; purified FXIa, Boc-Glu-Ala-Arg-AMC fluorogenic substrate; inhibition, % at 5 µM; 220,000 compounds, 0.14% hits; AID 798;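 active = inhibition of at least 40%; inactive = inhibition below 40%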;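 also: fluorescence of freed AMC excited at 355 nm; 0% = enzyme without compound and 100% = no enzyme blank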
KLK5 inh = blocks human kallikrein 5 protease activity; Q9Y337; recombinant hK5, fluorogenic AMC substrate cleavage; inhibition, % at 5 µM; 210,000 compounds, 0.59% hits;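 active = inhibition of 40% or more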;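 also: 0% = enzyme controls without compound and 100% = no-enzyme blanks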
Target sequence (Q9Y337 67-293 limits assumed): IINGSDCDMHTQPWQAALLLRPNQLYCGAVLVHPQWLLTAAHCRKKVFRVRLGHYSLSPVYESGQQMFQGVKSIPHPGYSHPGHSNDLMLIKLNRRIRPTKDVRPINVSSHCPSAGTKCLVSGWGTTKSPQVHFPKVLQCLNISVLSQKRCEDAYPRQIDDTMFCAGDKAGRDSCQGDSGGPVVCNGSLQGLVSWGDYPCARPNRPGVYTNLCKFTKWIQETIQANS
Fh CTSL1 inh = blocks F. hepatica cathepsin L1 in PFM18AAP counter-screen; 300,000 compounds, 0.49% hits; inhibition, % at 5.96 µM; recombinant F. hepatica cathepsin L1, Z-Leu-Arg-MCA fluorescence; AID 1906;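 active = inhibition above the mean of all tested compounds plus 3 SD, set per screening campaign, cut at about 17% in these data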;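 also: 0% = plate median of test compound wells and 100% = 1 µM Z-Phe-Ala-diazomethylketone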
FXIIa inh 1536 = inhibitors of human coagulation factor XIIa | P00748 | purified FXIIa, Boc-QGR-AMC fluorogenic substrate, 2 h | inhibition, % at 5 µM | 220,000 compounds, 0.3% hits; in the data active = inhibition above about 40%;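 also: 0% = enzyme with no compound and 100% = blank without enzyme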
Rce1 inhib = blocks yeast Ras-converting enzyme. 290,000 compounds, 0.27% hits. calls only. yeast membranes, quenched prenylated peptide cleavage fluorescence;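 active = fall in fluorescence gain of 50% or more versus controls, with final raw signal at or below 3038400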;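 also: plate controls were neutral control wells for no effect and wells lacking membranes for full effect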
Starred values were filed as active, the others as inactive. Compounds with a hit are over-represented: about 1.4% of the library has one in this group of screens.

For COc1ccccc1C1C=C(c2ccc(Cl)cc2)Nc2nc(N3C(=O)CCC3=O)nn21 (stereo unspecified) the results were thrombin 1536 50*, FXIa inh 3, KLK5 inh -34, Fh CTSL1 inh 1 and FXIIa inh 1536 13.
`O=Cc1ccc(-c2cccc(C(=O)O)c2)o1` gave thrombin 1536 -6, FXIa inh -3, KLK5 inh -2, Fh CTSL1 inh 2 and Rce1 inhib inactive.
COc1ccc2nc3cccc(OC)c3nc2c1 was read as thrombin 1536 -3, FXIa inh 0, KLK5 inh 5, Fh CTSL1 inh 19*, FXIIa inh 1536 3 and Rce1 inhib inactive.
Cc1ccc(-n2c(C)cc(C(=O)CSc3nncs3)c2C)cc1 was read as thrombin 1536 56*, FXIa inh 7, KLK5 inh 21, Fh CTSL1 inh 11, FXIIa inh 1536 -5 and Rce1 inhib inactive.
`CCCCN(C)C(=O)CS(=O)(=O)Cc1nc(-c2cccc(OC)c2)oc1C` gave thrombin 1536 14, FXIa inh 13, KLK5 inh 44*, Fh CTSL1 inh 6, FXIIa inh 1536 19 and Rce1 inhib inactive.
For CCCCC(=O)NC(=O)NC(c1ccccc1)c1ccccc1 the results were thrombin 1536 -2, FXIa inh 1, KLK5 inh -5, Fh CTSL1 inh 33*, FXIIa inh 1536 10 and Rce1 inhib inactive.
`COc1ccc(C(CNC(=O)CSc2ccc(Br)cc2C)N2CCOCC2)cc1` (stereo unspecified) gave Fh CTSL1 inh 24* and Rce1 inhib inactive.
COC(=O)Cc1ccc(NC(=S)N2CCN(c3ccc(F)cc3)CC2)cc1 was read as thrombin 1536 53*, FXIa inh -4, KLK5 inh 72*, Fh CTSL1 inh 2, FXIIa inh 1536 33 and Rce1 inhib inactive.
Cc1ccc(-c2cc3cccc[n+]3cc2-c2ccc(C)cc2)cc1 was read as thrombin 1536 -10, FXIa inh -13, KLK5 inh -12, Fh CTSL1 inh 5, FXIIa inh 1536 -7 and Rce1 inhib active.
`Cc1n[nH]c(C)c1S(=O)(=O)N1CCC(C(=O)Nc2cccc(F)c2)CC1` gave Fh CTSL1 inh -5 and Rce1 inhib inactive.
For Cc1cc(C(F)(F)F)nc(SCC(=O)Nc2c(C)n(C)n(-c3ccccc3)c2=O)n1 the results were Fh CTSL1 inh -3 and Rce1 inhib inactive.
Cc1ccc2oc(NC(=O)N3CCOCC3)cc(=O)c2c1 was read as thrombin 1536 -1, FXIa inh 0, KLK5 inh 3, Fh CTSL1 inh 3, FXIIa inh 1536 80* and Rce1 inhib inactive.
For Cc1ccc2c(c1)N(CC(=O)N1CCCCC1c1cccnc1)C(=O)CO2 (stereo unspecified) the results were thrombin 1536 -9, FXIa inh -7, KLK5 inh -3, Fh CTSL1 inh 18*, FXIIa inh 1536 0 and Rce1 inhib inactive.
`O=C(CCCCCN1C(=O)c2cccc3cccc(c23)C1=O)NCc1cccnc1` gave thrombin 1536 -3, FXIa inh -3, KLK5 inh -1, Fh CTSL1 inh 1, FXIIa inh 1536 2 and Rce1 inhib inactive.
Screening COc1cccc(-c2ccc(NC(=O)C3CCCN(Cc4ccc(CO)o4)C3)cc2)c1 (stereo unspecified) returned Fh CTSL1 inh 0 and Rce1 inhib inactive.
CCNc1nc(C)c(CN(C(C)=O)c2ccccc2)nc1C#N was read as thrombin 1536 -8, FXIa inh -13, KLK5 inh -35, Fh CTSL1 inh 3, FXIIa inh 1536 -12 and Rce1 inhib active.
COc1cc(CC(=O)Nc2cccc(C(F)(F)F)c2)cc(OC)c1OC was read as thrombin 1536 0, FXIa inh 5, KLK5 inh -3, Fh CTSL1 inh -1, FXIIa inh 1536 6 and Rce1 inhib inactive.
`COc1ccc(NC(=O)CSc2nnnn2-c2ccc(OC)cc2)cc1` gave thrombin 1536 -10, FXIa inh 0, KLK5 inh -18, Fh CTSL1 inh 3, FXIIa inh 1536 17 and Rce1 inhib inactive.
